High-throughput results as filed in PubChem.
Rtt109 HAT inh – inhibitors of C. albicans Rtt109/Vps75 HAT, primary screen, biochemical, ThioGlo CoA-SH fluorescence, plate reader; Histone acetyltransferase RTT109 (Candida albicans (strain SC5314 / ATCC MYA-2876)), …; purified Rtt109/Vps75, 4 h; inhibition, % at 34.9 µM; hit rate 0.16% among 330,000;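 active means inhibition of at least 50% in every replicate; inconclusive means best replicate reaches 50% inhibition but some replicates fall short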
Target sequence (Q5AAJ8 whole entry, looked up): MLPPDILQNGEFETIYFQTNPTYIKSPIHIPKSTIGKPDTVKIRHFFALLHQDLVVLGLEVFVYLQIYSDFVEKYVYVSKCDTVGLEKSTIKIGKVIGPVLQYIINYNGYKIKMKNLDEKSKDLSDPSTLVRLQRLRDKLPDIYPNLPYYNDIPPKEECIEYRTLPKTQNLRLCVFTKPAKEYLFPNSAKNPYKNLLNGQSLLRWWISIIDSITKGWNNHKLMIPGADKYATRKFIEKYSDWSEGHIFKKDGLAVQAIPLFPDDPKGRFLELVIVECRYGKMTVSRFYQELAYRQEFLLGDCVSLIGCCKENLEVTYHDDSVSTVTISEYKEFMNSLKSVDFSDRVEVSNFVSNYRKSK
CAL PDZ FP-1 – untagged CAL PDZ binding inhibitors, primary screen, biochemical, fluorescence polarization, HTS | inhibition, % at 24.9 µM | hit rate 0.92% among 300,000 | purified CAL PDZ, TMR-peptide fluorescence polarization, 1 h;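 active means mean inhibition of at least 30% with at least half of replicates also reaching 30%; inconclusive means no clear call, values can overlap the other calls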
dFosB act – activators of delta FosB homodimer, primary screen, biochemical, fluorescence polarization, TAMRA-CDK5 oligo, single point | activation, % at 25 µM | Protein FosB (Mus musculus), P13346 | hit rate 0.99% among 340,000 | AID 493131, 2011 | purified delta FosB; percent of positive-control signal above neutral wells;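 active means mean activation above about 17%, with every replicate also reaching it, limit read from the data, passing the limit was not always enough; inconclusive means only one of the two conditions met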
Dyrk1A ADPGlo – rat Dyrk1A kinase inhibitors, primary screen, biochemical, single point, plate reader | Dual specificity tyrosine-phosphorylation-regulated kinase 1A (Rattus norvegicus), Q63470 | ADP-Glo luminescence, NFATc1 peptide | inhibition, % at 12.5 µM | hit rate 0.43% among 310,000; in the data active means inhibition above about 50%
CAL PDZ FP-2 – CAL PDZ peptide-binding inhibitors, primary screen, biochemical, fluorescence polarization, Cer-tagged CAL PDZ, HTS. hit rate 0.02% among 330,000. AID 504414, 2011. Golgi-associated PDZ and coiled-coil motif-containing protein (Homo sapiens), Q9HD26. inhibition, % at 20 µM. purified CAL PDZ, TMR-peptide fluorescence polarization, 1 h;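 active means highest replicate inhibition of at least 40%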
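Control set: unlabelled peptide and DMSO controls / Material: purified CerCALP PDZ construct / Timing: 1 h incubation at room temperature before polarization reading / Doses: 20 µM, one dose / Detection: fluorescence polarization (mP)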
CDK5 p35 inh – inhibitors of human CDK5/p35 kinase, primary screen, biochemical, single concentration. Recombinant CDK5/p35, ADP-Glo luminescence, 60 min. inhibition, % at 10 µM. hit rate 0.01% among 330,000;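 active means highest replicate inhibition of at least 50% and at least 75% of replicates reaching 50%; inconclusive means only one of the two criteria met; inactive means both criteria failed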
Large screens that a line does not name were inactive. Hits are enriched below; roughly 2.2% of the tested compounds scored in any of these assays.

Cc1cccc(C)c1NC(=S)N/N=C/c1c(Cl)cccc1Cl	CAL PDZ FP-1 33 (no result: Rtt109 HAT inh)
CN(CC(=O)Nc1ccccc1F)CC(=O)Nc1ccc(F)c(F)c1F	none (no result: Rtt109 HAT inh)
CCCCOc1ccc(-c2ncc(N)cn2)cc1	none (no result: CAL PDZ FP-1)
Cc1cccc(C)c1N(CC(=O)N1CCCC1)S(C)(=O)=O	none (no result: CAL PDZ FP-1)
CCn1c(SCC(=O)NCc2ccccc2)nc2ccccc2c1=O	none
CCC(C)n1c(OC)nc2c1c(=O)n(C)c(=O)n2C (stereo not given)	none
CCOc1ccc(C2Nc3cccc4cccc(c34)N2)cc1OC	none
CN1CCCN(C(=O)c2ccc(Cl)cc2)CC1	none
CN(C)CCNC(=O)c1cccc2nc3c(ccc4ccccc43)nc12	dFosB act 73
COc1cc(C(=O)Nc2ccc3c(c2)OCO3)ccc1OCc1c(C)noc1C	none (no result: CAL PDZ FP-1)
CCCN(CCC)CC(C)(C)NS(=O)(=O)c1ccc(Cl)cc1	CAL PDZ FP-1 70
COc1ccc(NC(=O)CN2CCC(Cc3ccccc3)CC2)cc1S(=O)(=O)N1CCOCC1	none
COc1ccccc1CNC(=O)C/C(C)=N/NC(=O)Cc1ccc(Cl)cc1	none
O=C(COC(=O)c1ccccc1O)Nc1cccc(S(=O)(=O)NC2=NCCCCC2)c1	CAL PDZ FP-1 35
Cc1cccnc1NC(=O)CSc1nnc(CNC(=O)c2cccc([N+](=O)[O-])c2)n1C	CAL PDZ FP-1 42
Cn1nnnc1SCC(=O)c1cccs1	none
O=C(O)CC(NCc1ccco1)C(=O)OCCc1ccccc1 (stereo not given)	none
CCOC(=O)C(NC(=O)c1ccc(Cl)cc1Cl)(Nc1ccc(C)cc1)C(F)(F)F (stereo not given)	none (no result: CAL PDZ FP-2)
CN(C(=O)c1ccccc1)C1(C)CCS(=O)(=O)C1 (stereo not given)	none
CC(C(=O)Nc1ccncc1)(c1ccccc1)c1ccccc1	none
CCOc1ccc(Nc2c3ccccc3nc3ccccc23)cc1	dFosB act 86 (no result: Dyrk1A ADPGlo)
O=C1c2cccc3c([N+](=O)[O-])ccc(c23)C(=O)N1Cc1cccnc1	CAL PDZ FP-1 37
Cc1ccc(NC(=O)CSc2nnc(CNC(=O)c3ccco3)o2)cc1	none
COC(=O)CNC(=O)C(C)NC(=O)CNC(=O)OCc1ccccc1 (stereo not given)	none
Cc1nn2c(NCCCN(C)C)c3c(nc2c1-c1ccccc1)CCCC3	CAL PDZ FP-1 active
Cc1ccc(NC(=O)C(c2ccc(Cl)cc2)N2CCOCC2)cc1 (stereo not given)	CAL PDZ FP-1 43.2
O=C(c1ccccc1)c1ccccc1NC(=O)C1CCCN1Cc1ccccc1 (stereo not given)	CAL PDZ FP-1 46.4
O=C(CC(=O)c1ccccc1)CC(O)(C=Cc1ccccc1)c1ccccc1 (stereo not given)	CAL PDZ FP-1 51.8
O=C(NCC(=O)N1CCCCC1)c1ccc2ccccc2c1	Rtt109 HAT inh 51.7
Cc1cccc(C)c1NC(=O)Cn1nnc(C(=O)Nc2ccc(F)cc2F)c1N	dFosB act 46
CC[n+]1c(C)sc2c(C)cc(C)cc21	Rtt109 HAT inh 114.1
COc1ccc2cc(N3CCCC3=O)ccc2c1	CAL PDZ FP-1 85 (no result: Dyrk1A ADPGlo)
O=C(CC1SCCNC1=O)Nc1cccc(Cl)c1 (stereo not given)	none (no result: CDK5 p35 inh)
O=S(=O)(c1cccs1)N1CCc2ccccc21	dFosB act 29.1
O=C(NCCc1cccc(F)c1)C1CCC(=O)N(C2CCCCCC2)C1 (stereo not given)	none (no result: CAL PDZ FP-1)
COc1ccccc1OCC(=O)N1CCCC(Nc2ccc(F)c(F)c2)C1 (stereo not given)	CAL PDZ FP-1 active
